# Calls of active or inactive are those of the source. No cut-off for these calls is given here.
# Experiments:
# [1] = target: T1, Dual specificity tyrosine-phosphorylation-regulated kinase 1B (Homo sapiens, UniProt Q9Y463); assay: Inhibition of recombinant Dyrk1B (unknown origin) using FITC-Asp-His-Thr-Gly-Phe-Leu-Thr-Glu-Tyr-Val-Ala-Thr-Arg-NH2 as substrate after 60 mins
# [2] = target: Insulin-like growth factor 1 receptor (Homo sapiens, UniProt P08069); assay: Inhibition of human recombinant N-terminal His6-tagged IGF-1R using fluorescence substrate after 80 mins by caliper off-chip incubation mobility shift assay
# Sequence of Insulin-like growth factor 1 receptor (P08069 31-736 limits assumed): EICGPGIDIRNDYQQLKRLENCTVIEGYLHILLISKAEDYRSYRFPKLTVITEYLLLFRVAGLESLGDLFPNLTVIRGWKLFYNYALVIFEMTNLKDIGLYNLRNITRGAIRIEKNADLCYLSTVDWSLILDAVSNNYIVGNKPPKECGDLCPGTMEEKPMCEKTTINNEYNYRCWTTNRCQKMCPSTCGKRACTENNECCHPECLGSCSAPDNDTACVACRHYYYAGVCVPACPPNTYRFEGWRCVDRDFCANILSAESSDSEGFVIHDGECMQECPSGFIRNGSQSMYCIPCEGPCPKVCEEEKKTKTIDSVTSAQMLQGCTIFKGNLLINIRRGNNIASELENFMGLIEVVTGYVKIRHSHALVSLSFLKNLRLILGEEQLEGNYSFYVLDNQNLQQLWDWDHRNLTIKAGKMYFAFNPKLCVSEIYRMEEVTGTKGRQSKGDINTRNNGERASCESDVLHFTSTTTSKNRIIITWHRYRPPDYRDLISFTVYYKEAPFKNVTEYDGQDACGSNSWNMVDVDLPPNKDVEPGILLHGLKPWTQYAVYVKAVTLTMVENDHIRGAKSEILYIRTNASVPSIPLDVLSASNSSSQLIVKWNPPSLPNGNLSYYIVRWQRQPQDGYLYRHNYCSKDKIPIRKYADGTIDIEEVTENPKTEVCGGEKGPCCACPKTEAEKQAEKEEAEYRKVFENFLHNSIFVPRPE
# Sequence of Insulin-like growth factor 1 receptor (P08069 741-1367 limits assumed): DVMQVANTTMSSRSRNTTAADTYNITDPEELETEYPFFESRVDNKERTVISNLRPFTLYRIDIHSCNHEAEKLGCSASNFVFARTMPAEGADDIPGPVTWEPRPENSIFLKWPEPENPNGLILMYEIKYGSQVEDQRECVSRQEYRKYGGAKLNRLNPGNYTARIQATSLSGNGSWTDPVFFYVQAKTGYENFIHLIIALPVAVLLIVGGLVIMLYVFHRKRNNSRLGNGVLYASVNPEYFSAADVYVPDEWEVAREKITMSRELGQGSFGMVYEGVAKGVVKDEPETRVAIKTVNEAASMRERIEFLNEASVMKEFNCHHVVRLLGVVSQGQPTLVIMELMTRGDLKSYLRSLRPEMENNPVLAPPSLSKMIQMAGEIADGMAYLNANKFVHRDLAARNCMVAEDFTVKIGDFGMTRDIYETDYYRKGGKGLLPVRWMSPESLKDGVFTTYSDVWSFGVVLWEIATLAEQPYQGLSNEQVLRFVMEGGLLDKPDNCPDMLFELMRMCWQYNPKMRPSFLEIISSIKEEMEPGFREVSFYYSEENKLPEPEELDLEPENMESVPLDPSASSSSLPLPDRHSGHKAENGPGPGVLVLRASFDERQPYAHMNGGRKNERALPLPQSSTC
# [3] = target: Cyclin-dependent kinase 2 (Homo sapiens, UniProt P24941); assay: Inhibition of human recombinant full length C-terminal His6-tagged CDK2 expressed in baculovirus infected Sf21 insect cells using fluorescence substrate after 60 mins by caliper off-chip incubation mobility shift assay
# [4] = Intrinsic clearance in Wistar Han rat hepatocytes assessed per 10^6 cells; assay type: ADME, cell-based, Hepatocyte; settings: read-out: CLH
# Procedure, shortened: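 Intrinsic clearance in Wistar Han rat hepatocytes, expressed as μL/min/1 × 10⁶ cells.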
# [5] = target: T1, Dual specificity tyrosine-phosphorylation-regulated kinase 1B; assay: Inhibition of human full length C-terminal c-Myc tagged Dyrk1B phosphorylation overexpressed in monkey COS1 cells after 5 hrs by ELISA; assay type: cell-based, COS-1
# [6] = Oral bioavailability in Wistar Han rat at 3 umol/kg; assay type: ADME, organism-based; settings: in vivo
# [7] = system: A-375; assay: Cytotoxicity against human A375 cells at 1.33 uM after 72 hrs by calcein green AM/propidium iodide staining-based assay in presence of AZD6244 relative to control; assay type: functional, cell-based
# Procedure, shortened: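 A375 melanoma cells treated with AZD6244 with or without Dyrk1B inhibitor at 1.33 μM for 72 h. Viability by calcein green AM and propidium iodide staining; percentage of dead cells is mean and SEM of at least two separate experiments.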
# [8] = Clearance in Wistar Han rat plasma at 2 umol/kg; assay type: ADME, cell-free
# [9] = Aqueous solubility of the compound at pH 7.4; assay type: physicochemical; settings: buffer
# [10] = Clearance in Wistar Han rat blood at 2 umol/kg; assay type: ADME, tissue-based; settings: whole blood
# [11] = species on record: Homo sapiens; assay: Selectivity ratio of IC50 for human recombinant N-terminal His6-tagged IGF-1R to IC50 for recombinant Dyrk1B (unknown origin)
# [12] = target: T2, Dual specificity tyrosine-phosphorylation-regulated kinase 2 (Homo sapiens, UniProt Q92630); assay: Inhibition of GST-tagged Dyrk2 (unknown origin) expressed in Escherichia coli using [33P]ATP[gammaP]/DYRKtide as substrate after 5 mins by liquid scintillation counting analysis
# T2 sequence (Q92630 whole entry): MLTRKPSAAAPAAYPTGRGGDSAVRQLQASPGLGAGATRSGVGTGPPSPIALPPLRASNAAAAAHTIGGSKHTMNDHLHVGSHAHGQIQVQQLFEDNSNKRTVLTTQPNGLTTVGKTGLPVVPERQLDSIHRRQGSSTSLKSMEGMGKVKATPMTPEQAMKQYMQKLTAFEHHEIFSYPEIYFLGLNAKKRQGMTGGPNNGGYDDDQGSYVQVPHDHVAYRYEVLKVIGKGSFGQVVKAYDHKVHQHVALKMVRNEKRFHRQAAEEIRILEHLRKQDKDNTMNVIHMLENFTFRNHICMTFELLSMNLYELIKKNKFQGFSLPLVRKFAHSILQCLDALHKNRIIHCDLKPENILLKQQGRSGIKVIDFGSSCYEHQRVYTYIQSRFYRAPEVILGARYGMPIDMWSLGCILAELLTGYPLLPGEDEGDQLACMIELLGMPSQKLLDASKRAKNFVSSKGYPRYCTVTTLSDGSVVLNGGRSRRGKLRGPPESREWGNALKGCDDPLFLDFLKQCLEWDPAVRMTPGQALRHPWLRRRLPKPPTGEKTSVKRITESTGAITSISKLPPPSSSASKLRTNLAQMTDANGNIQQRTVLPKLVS
# [13] = target: T3, Dual specificity tyrosine-phosphorylation-regulated kinase 4 (Homo sapiens, UniProt Q9NR20); assay: Inhibition of GST-tagged Dyrk4 (unknown origin) expressed in Escherichia coli using [33P]ATP[gammaP]/DYRKtide as substrate after 5 mins by liquid scintillation counting analysis
# T3 sequence (Q9NR20 whole entry): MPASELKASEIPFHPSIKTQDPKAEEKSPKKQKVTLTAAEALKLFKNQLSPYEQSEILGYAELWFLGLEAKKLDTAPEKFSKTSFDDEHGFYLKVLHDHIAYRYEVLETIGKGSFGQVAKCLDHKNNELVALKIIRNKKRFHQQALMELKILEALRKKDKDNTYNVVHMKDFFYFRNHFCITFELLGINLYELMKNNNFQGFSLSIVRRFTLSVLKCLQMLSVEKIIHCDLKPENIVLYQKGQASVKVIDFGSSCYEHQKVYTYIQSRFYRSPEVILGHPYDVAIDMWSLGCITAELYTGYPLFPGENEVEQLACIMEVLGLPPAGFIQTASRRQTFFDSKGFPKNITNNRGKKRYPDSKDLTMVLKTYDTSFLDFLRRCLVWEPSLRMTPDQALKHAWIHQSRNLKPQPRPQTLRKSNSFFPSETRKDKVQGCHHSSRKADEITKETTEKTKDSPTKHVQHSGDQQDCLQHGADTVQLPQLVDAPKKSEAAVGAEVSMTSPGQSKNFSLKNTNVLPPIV
# [14] = target: Dual specificity tyrosine-phosphorylation-regulated kinase 1A (Homo sapiens) (UniProt Q13627); assay: Inhibition of Dyrk1A (unknown origin) at 1 uM
# Procedure, shortened: (§1)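 Kinase panel of 124 kinases; single test concentration of 1 μM.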
# [15] = target: T4, Dual specificity tyrosine-phosphorylation-regulated kinase 2 (Homo sapiens) (UniProt Q92630); assay: Inhibition of Dyrk2 (unknown origin) at 1 uM; procedure, shortened: as §1
# T4 sequence (whole entry): T2 sequence (Q92630 whole entry)
# [16] = target: T5, Dual specificity tyrosine-phosphorylation-regulated kinase 3 (Homo sapiens) (UniProt O43781); assay: Inhibition of Dyrk3 (unknown origin) at 1 uM; procedure, shortened: as §1
# T5 sequence (whole entry): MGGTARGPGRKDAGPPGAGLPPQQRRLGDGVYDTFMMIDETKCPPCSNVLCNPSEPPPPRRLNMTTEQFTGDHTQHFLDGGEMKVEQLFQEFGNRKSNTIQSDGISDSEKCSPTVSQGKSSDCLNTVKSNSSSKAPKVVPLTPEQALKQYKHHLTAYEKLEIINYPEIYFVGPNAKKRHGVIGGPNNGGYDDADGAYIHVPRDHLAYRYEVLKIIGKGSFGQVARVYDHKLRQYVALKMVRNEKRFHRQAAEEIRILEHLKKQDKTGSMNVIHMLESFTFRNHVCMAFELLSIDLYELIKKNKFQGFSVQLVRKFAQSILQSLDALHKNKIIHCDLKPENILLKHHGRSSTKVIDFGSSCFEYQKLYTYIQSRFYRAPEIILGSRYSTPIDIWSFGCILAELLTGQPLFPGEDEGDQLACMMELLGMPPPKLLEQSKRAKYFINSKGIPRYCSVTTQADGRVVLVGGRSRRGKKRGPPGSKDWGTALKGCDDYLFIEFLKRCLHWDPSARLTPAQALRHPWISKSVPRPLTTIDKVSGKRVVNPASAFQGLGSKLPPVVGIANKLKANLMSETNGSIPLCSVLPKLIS
# T1 sequence (Q9Y463 whole entry): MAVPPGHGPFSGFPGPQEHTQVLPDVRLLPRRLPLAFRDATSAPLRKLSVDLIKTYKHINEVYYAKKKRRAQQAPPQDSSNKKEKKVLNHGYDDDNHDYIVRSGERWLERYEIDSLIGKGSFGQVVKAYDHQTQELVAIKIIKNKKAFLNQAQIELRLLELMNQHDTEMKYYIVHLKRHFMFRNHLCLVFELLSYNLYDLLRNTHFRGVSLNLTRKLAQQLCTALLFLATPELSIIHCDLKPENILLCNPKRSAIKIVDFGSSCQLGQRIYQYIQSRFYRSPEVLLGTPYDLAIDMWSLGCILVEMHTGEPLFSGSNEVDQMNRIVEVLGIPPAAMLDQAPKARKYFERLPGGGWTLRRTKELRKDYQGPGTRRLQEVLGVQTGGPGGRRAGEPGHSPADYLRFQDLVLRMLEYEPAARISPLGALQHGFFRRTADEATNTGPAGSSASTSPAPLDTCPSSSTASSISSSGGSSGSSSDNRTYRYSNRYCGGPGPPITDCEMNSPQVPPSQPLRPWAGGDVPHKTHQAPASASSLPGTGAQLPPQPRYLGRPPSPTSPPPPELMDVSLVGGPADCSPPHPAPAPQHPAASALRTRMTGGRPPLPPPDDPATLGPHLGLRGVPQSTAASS
Compound,IC50 [1] [nM],IC50 [2] [nM],IC50 [3] [nM],hepatocyte CLint [4] [µL/min/1e6 cells],IC50 [5] [nM],bioavailability [6] [%],clearance [8] [mL/min/kg],other results
O=C(NC1CCCC1)c1ccc(-c2nccc(-c3c[nH]c4cnccc34)n2)cc1,98,67700,45900,32,,,,
CS(=O)(=O)c1ccc(-c2nccc(-c3c[nH]c4cnccc34)n2)cc1,21,> 100000,16900,129,898,0,,
C(=C\c1nccc(-c2c[nH]c3cnccc23)n1)/c1ccccc1,7,46900,5180,,192,,,Activity [7]: inactive
Cc1nccc(-c2c[nH]c3cnccc23)n1,17,> 100000,38400,,3070,,,
COc1cc(N2CCN(C)CC2)ccc1Nc1cc(-c2c[nH]c3cnccc23)ncn1,1,34100,12300,11,282,,375,
COc1cc(N2CCN(C(C)=O)CC2)ccc1Nc1nccc(-c2c[nH]c3cnccc23)n1,9,965,2000,< 1,,,137,
CN1CCN(c2ccc(Nc3cc(-c4c[nH]c5cnccc45)ncn3)cc2)CC1,2,> 100000,577,13,453,,179,
c1cc2c(-c3ccnc4[nH]ccc34)c[nH]c2cn1,3,7990,314,,378,,,
Cc1nccc(-c2cn(Cc3ccccc3)c3cnccc23)n1,7,> 100000,56700,,194,,,Activity [7]: inactive
CN1CCN(c2ccc(Nc3ncc(Cl)c(-c4c[nH]c5cnccc45)n3)cc2)CC1,25,30,20,,,,,
Cc1nccc2c(-c3ccnc(-c4ccc(S(C)(=O)=O)cc4)n3)c[nH]c12,14,> 29000,> 100000,9,2120,4,24,
COc1cc(N2CCN(C(C)=O)CC2)ccc1Nc1cc(-c2cn(C)c3cnccc23)ncn1,34,> 100000,14800,11,,5,16,solubility [9]: 53 µM
COc1cc(N2CCN(C)CC2)ccc1Nc1nccc(-c2c[nH]c3cnc(C)cc23)n1,4,72,10500,6,,,,
COc1cc(N2CCN(C(C)=O)CC2)ccc1Nc1cc(-c2c[nH]c3cnccc23)ncn1,16,40500,14100,9,,,239,
CN1CCN(c2ccc(Nc3cc(-c4c[nH]c5ccccc45)ncn3)cc2)CC1,85,2410,33200,49,9960,13,,clearance [10]: 42 mL/min/kg; Ratio IC50 [11]: 28
O=C(NC1CCCC1)c1ccc(-c2cc(-c3cc4c([nH]3)CCNC4=O)ccn2)cc1,43,,,,,,,
COc1ccc2c(c1)[nH]c1c(C)nccc12 [HARMINE],,,,,,,,IC50 [12]: 2000 nM; IC50 [13]: 74000 nM
COc1cc(N2CCN(C)CC2)ccc1Nc1nccc(-c2cn(C)c3c(C)nccc23)n1,9,3170,13700,6,168,14,24,solubility [9]: 4 µM
COc1cc(N2CCN(C)CC2)ccc1Nc1nccc(-c2c[nH]c3cnccc23)n1,4,1490,1820,21,85,,,inhibition [14]: 90%; inhibition [15]: 92%; inhibition [16]: 83%
COc1cc(N2CCN(C)CC2)ccc1Nc1nccc(-c2c[nH]c3c(C)nccc23)n1,5,51,17400,< 5,83,0,38,

# Source: ChEMBL document CHEMBL3421608, “Discovery and optimization of a novel series of Dyrk1B kinase inhibitors to explore a MEK resistance hypothesis” (J Med Chem, 2015)
